Experimental data from different studies.
Each line is one published result; the experiments were not run side by side.
Observed: enzyme activity
Mode: inhibitor
ABL1 H396P: Tyrosine-protein kinase ABL1 (ABL1, Homo sapiens, UniProt P00519, H396P)
ABL1 G250E: Tyrosine-protein kinase ABL1 (ABL1, Homo sapiens, UniProt P00519, G250E)
ABL1: Tyrosine-protein kinase ABL1 (ABL1, Homo sapiens, UniProt P00519)
ABL1 E255K: Tyrosine-protein kinase ABL1 (ABL1, Homo sapiens, UniProt P00519, E255K)

Compound | target | assay | conditions | inhibition [%]
CNc1cccc2cc(C(=O)Nc3ccc(C(=O)O)cc3)c(=O)[nH]c12 | ABL1 H396P |  | 10 µM | 1.9
COc1cc2ncnc(Nc3ccc(Oc4ccccc4)cc3C)c2cc1OC | ABL1 G250E |  | 1 µM | 14
O=C(CSc1nc2nccnc2c(=O)n1CCc1ccccc1)Nc1nccs1 | ABL1 |  | 10 µM | 4
CN(C)C1CCN(CC#Cc2nn(C3CCCC3)c3nc(NCc4ccccc4)ncc23)C1 (stereo not shown) | ABL1 | FRET | 0.1 µM | 1
CSc1nc(C)c(-c2ccnc(Nc3ccc(N4CCOCC4)cc3)c2)[nH]1 | ABL1 |  | 10 µM | 19.3
CS(=O)(=O)Nc1cccc(-c2csc(NC(=O)CSc3nc4nccnc4c(=O)n3CCc3ccccc3)n2)c1 | ABL1 E255K |  | 10 µM | -2
CNCc1ccc(-c2cc(-c3nc(-c4ccc(S(=O)(=O)C(C)C)cc4)cnc3N)on2)cc1 | ABL1 |  | 0.4 µM | 11
C=CC(=O)Nc1cc(Nc2nccc(Nc3cc(Cl)c(F)cc3C(C)(C)O)n2)c(OC)cc1N1CC[C@@H](N(C)C)C1 | ABL1 |  | 1 µM | 6
COc1cc2ncnc(Nc3ccc(Oc4ccccc4)c(C)c3C)c2cc1OC | ABL1 G250E |  | 1 µM | 4
CNC(=O)c1cc2c(Oc3ccc(NC(=O)C4(C(=O)Nc5ccc(F)cc5)CC4)cc3)ccnc2cc1OC | ABL1 | radiometric | 1 µM | 70
CC/C(=N\NC(=O)NCc1cccc(O)c1)c1ccc(O)c(C)c1O | ABL1 E255K |  | 0.1 µM | -3.4
COc1cc(-c2cc(-c3ccc(N4CCNCC4)cc3)cnc2N)cc(OC)c1OC | ABL1 H396P |  | 0.1 µM | 87
COc1cc2nccc(Oc3ccc(NC(=O)c4c5n(n(-c6ccc(F)cc6)c4=O)CCCC5)cc3)c2cc1OC | ABL1 |  | 0.1 µM | 26
